Screens: PubChem BioAssay, several laboratories
This is a sample that favours compounds with a hit; in the whole collection about 2.7% have one here.
Rpn11 block – Rpn11 (PSMD14) deubiquitinase inhibitors, primary screen, biochemical, fluorescence polarization, uHTS. 26S proteasome non-ATPase regulatory subunit 14 (Homo sapiens), O00487. human 26S proteasome, Ub4-pepOG fluorescence polarization; 20S core pre-blocked with epoxomicin. inhibition, % at 20 µM. 360,000 tested, 0.59% active. AID 588493, 2011;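 active = inhibition at 20 µM, scaled to each plate's controls, above about 33%, limit read from the data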
CSN inh – inhibitors of CSN-mediated cullin deneddylation, primary screen, biochemical, fluorescence polarization, uHTS; inhibition, % at 12.5 µM; COP9 signalosome complex subunit 5 (Homo sapiens), Q92905; AID 651999, 2013; Purified CSN, SCF-Nedd8-OG deneddylation; 360,000 tested, 0.38% active;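 active = pattern-corrected inhibition above about 35%, with an unprinted fluorescence ratio check between 0.5 and 1.5, limit read from the data, passing the limit was not always enough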;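 also: 0% = enzyme with substrate and 100% = substrate without enzyme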
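assay system = purified human Csn5 enzyme expressed in HEK293T cells | amount = 0.24 nM enzyme | buffer or medium = Tris/NaCl/DTT buffer, pH 7.5 | reagent = 10 nM SCFSkp2-Nedd8OG | compound = one concentration, 12.5 µM, 0.25% DMSO | times = 90 min reaction at room temperature | signal = FP | read-out basis = % inhibition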
HNF4A DNA FP – change in binding of human HNF4A to DNA, primary screen, biochemical, fluorescence polarization, FITC-DNA. 360,000 tested, 0.3% active. activity change, % at 10 µM. Hepatocyte nuclear factor 4-alpha (Homo sapiens), P41235. 1 h; in the data active = activity change above about 30%, passing the limit was not always enough
TPT1 inhibitor – Candida albicans TPT1 enzyme inhibitors, primary screen, biochemical, fluorescence polarization; tRNA 2'-phosphotransferase TPT1 (Candida albicans SC5314); recombinant caTPT1, FP RNA substrate dephosphorylation; inhibition, % at 5 µM; 300,000 tested, 0.81% active; AID 1962, 2009;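 active = inhibition above the mean of all tested compounds plus 3 SD, set per screening campaign, cut at about 24% in these data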;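 also: plate controls were DMSO alone for no effect and ferristatin control at 100 nM for full effect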
NadD inh – inhibitors of S. aureus NadD, primary screen, biochemical, colorimetric, uHTS | AID 602399, 2012 | purified NadD enzyme, colorimetric absorbance read-out | 360,000 tested, 0.78% active | inhibition, % at 20 µM | Nicotinate-nucleotide adenylyltransferase NadD (Staphylococcus aureus N315); in the data active = inhibition above about 26%
PP1 inh – PP1-alpha phosphatase inhibitors, primary screen, counter-screen for PP5 inhibitor project, biochemical, fluorescence, OMFP substrate, single point; Serine/threonine-protein phosphatase PP1-alpha catalytic subunit (Homo sapiens), P62136; purified PP1alpha; inhibition, % at 6.7 µM; 320,000 tested, 0.9% active; AID 2235, 2010;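 active = inhibition above the mean inhibition of all tested compounds plus 3 SD, computed separately for each screening campaign, cut at about 15% in these data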
Target sequence (P62136 whole entry, looked up): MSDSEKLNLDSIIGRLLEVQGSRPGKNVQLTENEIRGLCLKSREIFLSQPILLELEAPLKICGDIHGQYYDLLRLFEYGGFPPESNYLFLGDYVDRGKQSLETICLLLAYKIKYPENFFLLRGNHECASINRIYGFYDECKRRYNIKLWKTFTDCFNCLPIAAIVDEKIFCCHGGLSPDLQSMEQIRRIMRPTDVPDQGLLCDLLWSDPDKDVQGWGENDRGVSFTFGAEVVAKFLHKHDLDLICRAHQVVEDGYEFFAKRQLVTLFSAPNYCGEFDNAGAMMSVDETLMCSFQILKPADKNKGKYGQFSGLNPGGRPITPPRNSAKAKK
* marks the source's active call; other numbers are inactive results.

`O=C(CSc1nccc(=O)[nH]1)NCc1ccc2c(c1)OCO2` gave Rpn11 block -1.1, CSN inh 0.6, HNF4A DNA FP 2.7, TPT1 inhibitor 0.9, NadD inh -1.9 and PP1 inh 15.5*.
For O=[N+]([O-])c1cccc(C2CC(c3ccccc3)=NN2c2ccccc2)c1 (centres undefined) the results were Rpn11 block -0.7, CSN inh -1.6, HNF4A DNA FP -3.3, TPT1 inhibitor -1.4, NadD inh 2.3 and PP1 inh 4.5.
`Nc1c(C(=O)N/N=C/c2ccc(Cl)cc2)cnn1-c1ccccc1` gave Rpn11 block -1.7, CSN inh 118.5*, HNF4A DNA FP 2.2, TPT1 inhibitor 0.9, NadD inh 0.5 and PP1 inh 3.4.
For CCOc1ccccc1N1CCN(C(=O)C2CSC3(C)CCC(=O)N23)CC1 (centres undefined) the results were Rpn11 block -0.8, CSN inh -1.9, HNF4A DNA FP 2.9, NadD inh -6.1 and PP1 inh -3.2.
For O=c1c2ccccc2nc(/C=C/c2cccnc2)n1CCc1ccccc1 the results were Rpn11 block -15.9, CSN inh 3.6, HNF4A DNA FP 5.9, TPT1 inhibitor 2.0, NadD inh 5.0 and PP1 inh 15.7*.
`CCCC1(c2ccsc2)NC(=O)NC1=O` (centres undefined) gave Rpn11 block 1.4, CSN inh 0.8, HNF4A DNA FP -2.4 and NadD inh -4.7.
CC(C)(C)OC(=O)COc1cc(OCC(=O)OC(C)(C)C)c2c(=O)cc(-c3ccccc3)oc2c1 was read as Rpn11 block 6.3, CSN inh -0.3, HNF4A DNA FP 3.0, TPT1 inhibitor 0.9, NadD inh 0.9 and PP1 inh 16.6*.
`O=C(NCc1ccccc1)c1onc(CSc2ccccc2)c1C(=O)NCC1CC1` gave Rpn11 block -6.3, CSN inh -5.3, HNF4A DNA FP 0.8, TPT1 inhibitor -5.9, NadD inh -4.3 and PP1 inh 16.4*.
Screening CC(C)OCCCNc1nc2c(cnn2C)c(=O)[nH]1 returned Rpn11 block 1.8, CSN inh -1.8, HNF4A DNA FP -0.3 and NadD inh 1.7.
Screening CN(C(=O)c1ccnn1C)C1CCCN(Cc2ccccc2F)C1 (centres undefined) returned Rpn11 block -10.2, CSN inh -0.2, HNF4A DNA FP -3.2 and NadD inh -1.4.
For COc1ccc(C(C)(O)c2nc(-c3ccoc3)cs2)cc1 (centres undefined) the results were Rpn11 block 4.8, CSN inh -1.3, HNF4A DNA FP 3.0 and NadD inh -1.2.
`COC(=O)C1C2CC3c4[nH]c5cc(OC)ccc5c4CCN3CC2CC(O)C1OC` (centres undefined) gave Rpn11 block 8.2, CSN inh 5.5, HNF4A DNA FP 8.0 and NadD inh 3.6.
Screening Cc1cnc(CNC(=O)c2ccc(OC3CCN(C(=O)C4CC4)CC3)cc2)cn1 returned Rpn11 block -3.1, CSN inh -6.4, HNF4A DNA FP 40.3*, TPT1 inhibitor -6.5, NadD inh 0.9 and PP1 inh -2.4.
CCC(C)NC(=O)CN1c2cccc3cccc(c23)S1(=O)=O (centres undefined) was read as Rpn11 block -6.1, CSN inh 0.4, HNF4A DNA FP 0.3, TPT1 inhibitor 5.8, NadD inh -5.9 and PP1 inh 1.7.
Clc1cc(Cl)c2nc(N3CCCC3)sc2c1 was read as Rpn11 block 5.4, CSN inh 41.0*, HNF4A DNA FP -2.7, TPT1 inhibitor -0.4, NadD inh -6.5 and PP1 inh 0.6.
